Reference: ChEMBL document CHEMBL4414639, “Synthesis, Pharmacological Characterization, and Structure-Activity Relationships of Noncanonical Selective Agonists for α7 nAChRs” (J Med Chem, 2019)
Activity calls are given as the source filed them. No cut-off for these calls is given here.

Experiments:
[1] = molecular target: T1, Neuronal acetylcholine receptor; alpha4/beta2 (Homo sapiens) (UniProt P17787+P43681); experiment: Antagonist activity at alpha4beta2 nAChR (unknown origin) transfected in HEK cells assessed as decrease in epibatidine-induced intracellular calcium release incubated for 30 mins by FRET assay
[2] = molecular target: T2, Neuronal acetylcholine receptor subunit alpha-7 (Homo sapiens, UniProt P36544); experiment: Agonist activity at human alpha7 nAChR transfected in HEK cells assessed as increase in intracellular calcium release incubated for 30 mins in presence of PNU-120596 by FRET assay; assay type: cell-based
T2 sequence (P36544 whole entry): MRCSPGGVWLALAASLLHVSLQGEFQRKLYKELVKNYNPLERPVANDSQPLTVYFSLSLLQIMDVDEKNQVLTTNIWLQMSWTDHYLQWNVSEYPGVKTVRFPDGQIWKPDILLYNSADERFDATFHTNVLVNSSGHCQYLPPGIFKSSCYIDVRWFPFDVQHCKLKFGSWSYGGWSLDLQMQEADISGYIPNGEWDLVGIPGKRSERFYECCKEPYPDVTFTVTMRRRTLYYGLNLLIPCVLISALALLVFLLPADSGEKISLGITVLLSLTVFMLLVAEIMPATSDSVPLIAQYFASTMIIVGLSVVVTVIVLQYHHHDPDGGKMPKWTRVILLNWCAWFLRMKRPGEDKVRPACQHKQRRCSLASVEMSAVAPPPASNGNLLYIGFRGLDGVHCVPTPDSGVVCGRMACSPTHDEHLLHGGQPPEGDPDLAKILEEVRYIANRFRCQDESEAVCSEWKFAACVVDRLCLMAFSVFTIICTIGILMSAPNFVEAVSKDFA
Summary of the method: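 HEK cell line stably expressing α7 nAChR and the CNiFER (TN-XXL) biosensor, grown in DMEM + 10% FBS, 1% glutamine, 37 °C, 6% CO2. Cells preincubated 30 min at 37 °C in aCSF containing 10 μM PNU-120596 (final). Agonist injected at 30 s. FRET ratio (527/485 nm) followed over 120 s at 37 °C, triplicate wells. EC50 from variable-slope sigmoidal fit of mean peak ratios, normalized to the 316 μM response.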

[3] = molecular target: T3, 5-hydroxytryptamine receptor 3A (Homo sapiens) (UniProt P46098); experiment: Antagonist activity at 5HT3A (unknown origin) transfected in HEK cells assessed as decrease in agonist-induced intracellular calcium release incubated for 30 mins by FRET assay; assay type: cell-based
T3 sequence (whole entry): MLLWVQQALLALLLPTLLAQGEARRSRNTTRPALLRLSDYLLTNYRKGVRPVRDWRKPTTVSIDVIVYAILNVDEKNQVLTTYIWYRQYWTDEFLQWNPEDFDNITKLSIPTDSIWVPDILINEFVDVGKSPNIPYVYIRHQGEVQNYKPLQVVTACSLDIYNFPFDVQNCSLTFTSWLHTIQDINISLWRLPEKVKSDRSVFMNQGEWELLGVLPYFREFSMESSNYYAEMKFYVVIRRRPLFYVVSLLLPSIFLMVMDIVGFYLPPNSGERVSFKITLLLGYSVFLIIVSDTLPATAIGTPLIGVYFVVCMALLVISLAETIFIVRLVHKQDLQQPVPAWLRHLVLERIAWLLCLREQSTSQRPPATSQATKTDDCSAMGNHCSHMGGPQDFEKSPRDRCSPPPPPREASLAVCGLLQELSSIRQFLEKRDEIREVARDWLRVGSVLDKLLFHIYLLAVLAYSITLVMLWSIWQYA
Summary of the method: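 CNiFER HEK cell monolayers stably expressing the receptor. Test compound at three concentrations in aCSF, preincubated 30 min at 37 °C, 6% CO2, before agonist addition: epibatidine for α4β2, 5-HT for 5-HT3A. TN-XXL FRET ratio (527/485 nm) read over 120 s at 37 °C, agonist injected at 30 s, triplicate wells. Agonist EC50 shifts fitted. KA computed as [A]/(DR−1) (competitive) or [A]/(Δmax/Δ−1) (noncompetitive). At least three independent experiments. α4β2 stoichiometry not distinguished.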

[4] = molecular target: T2, Neuronal acetylcholine receptor subunit alpha-7; experiment: Agonist activity at alpha7 nAChR (unknown origin) transfected in HEK cells assessed as increase in intracellular calcium release incubated for 30 mins by FRET assay; assay type: cell-based
Summary of the method: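 Stable HEK cell line expressing α7 nAChR with TN-XXL FRET calcium biosensor (CNiFER), in DMEM with 10% FBS at 37 °C, 6% CO2. Cells preincubated 30 min at 37 °C in aCSF with PNU-120596 (10 µM final). FRET ratio (527/485 nm, 436 nm excitation) read at 37 °C over 120 s, agonist injected at 30 s, triplicate wells. EC50 from variable-slope sigmoidal fit of mean peak ratios, normalized to 316 µM response.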

[5] = molecular target: T4, Neuronal acetylcholine receptor; alpha3/beta4 (Homo sapiens) (UniProt P30926+P32297); experiment: Agonist activity at human alpha3beta4 nAChR expressed in Xenopus laevis oocytes assessed as increase in channel currents at 30 uM at -60 mV holding potential by two electrode voltage clamp assay; assay type: cell-based
Summary of the method: (§1)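 Two-electrode voltage clamp on oocytes at -60 mV in Ringer's (115 mM NaCl, 2.5 mM KCl, 1.8 mM CaCl2, 10 mM HEPES, 1 µM atropine, pH 7.2), 4 mL/min flow. Test compound applied 6 s, then 271 s washout. Normalized to mean of two ACh precontrols: 30 µM for α1β1εδ, 100 µM for α3β4, 100 µM for LS α4β2, 10 µM for HS α4β2.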

[6] = molecular target: T2, Neuronal acetylcholine receptor subunit alpha-7; experiment: Agonist activity at human alpha7 nAChR expressed in Xenopus laevis oocytes assessed as increase in channel currents at 30 uM at -60 mV holding potential followed washout for 211 sec and then 60 uM of Ach was applied by two electrode voltage clamp assay
[7] = organism: Mus musculus; experiment: Inhibition of mouse alpha1beta1epsilondelta nAChR expressed in Xenopus laevis oocytes assessed as increase in channel currents at 30 uM at -60 mV holding potential by two electrode voltage clamp assay; assay type: cell-based
[8] = molecular target: T4, Neuronal acetylcholine receptor; alpha3/beta4 (Homo sapiens); experiment: Inhibition of human alpha3beta4 nAChR expressed in Xenopus laevis oocytes assessed as increase in channel currents at 30 uM at -60 mV holding potential by two electrode voltage clamp assay; assay type: cell-based
[9] = molecular target: T2, Neuronal acetylcholine receptor subunit alpha-7; experiment: Agonist activity at human alpha7 nAChR expressed in Xenopus laevis oocytes assessed as increase in channel currents at 30 uM at -60 mV holding potential by two electrode voltage clamp assay; assay type: cell-based
Summary of the method: (§2)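 Oocytes expressing human α7 nAChR (with human RIC-3 cDNA available), clamped at -60 mV in Ringer's pH 7.2 with 1 µM atropine, 2 mL/min flow. Drug applied 12 s, 211 s washout. Responses normalized to mean of two 60 µM ACh precontrol responses per oocyte. Data from six cells. Concentration-response data fit to the Hill equation. Sequence included 30 µM test compound, then 60 µM ACh, then 10 µM PNU-120596.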

[10] = molecular target: T2, Neuronal acetylcholine receptor subunit alpha-7; experiment: Agonist activity at human alpha7 nAChR expressed in Xenopus laevis oocytes assessed as increase in channel currents at -60 mV holding potential by two electrode voltage clamp assay relative Ach; assay type: cell-based
Summary of the method: as §2

[11] = molecular target: T1, Neuronal acetylcholine receptor; alpha4/beta2 (Homo sapiens); experiment: Inhibition of human (alpha4)2 (beta2)3 nAChR expressed in Xenopus laevis oocytes assessed as increase in channel currents at 30 uM at -60 mV holding potential by two electrode voltage clamp assay; assay type: cell-based
[12] = molecular target: T2, Neuronal acetylcholine receptor subunit alpha-7; experiment: Inhibition of human alpha7 nAChR expressed in Xenopus laevis oocytes assessed as decrease in ACh-induced channel currents at -60 mV holding potential by two electrode voltage clamp assay; assay type: cell-based
Summary of the method: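 Human α7 nAChR in oocytes under two-electrode voltage clamp at -60 mV, Ringer's pH 7.2, 2 mL/min. Test compound applied 12 s with 211 s washout, then 60 µM ACh applied. ACh response normalized to the mean of two ACh precontrols per oocyte. Inhibition concentration-response curves from six cells, Hill equation fit.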

[13] = molecular target: T2, Neuronal acetylcholine receptor subunit alpha-7; experiment: Agonist activity at human alpha7 nAChR expressed in Xenopus laevis oocytes assessed as increase in channel currents at 30 uM at -60 mV holding potential in presence of 10 uM PNU-120596 by two electrode voltage clamp assay; assay type: cell-based
Summary of the method: as §2

[14] = molecular target: T1, Neuronal acetylcholine receptor; alpha4/beta2 (Homo sapiens); experiment: Inhibition of human (alpha4)3 (beta2)2 nAChR expressed in Xenopus laevis oocytes assessed as increase in channel currents at 30 uM at -60 mV holding potential by two electrode voltage clamp assay; assay type: cell-based
[15] = organism: Mus musculus; experiment: Agonist activity at mouse alpha1beta1epsilondelta nAChR expressed in Xenopus laevis oocytes assessed as increase in channel currents at 30 uM at -60 mV holding potential by two electrode voltage clamp assay; assay type: cell-based
Summary of the method: as §1

[16] = molecular target: T1, Neuronal acetylcholine receptor; alpha4/beta2 (Homo sapiens); experiment: Agonist activity at human (alpha4)3 (beta2)2 nAChR expressed in Xenopus laevis oocytes assessed as increase in channel currents at 30 uM at -60 mV holding potential by two electrode voltage clamp assay; assay type: cell-based
Summary of the method: as §1

[17] = molecular target: T1, Neuronal acetylcholine receptor; alpha4/beta2 (Homo sapiens); experiment: Agonist activity at human (alpha4)2 (beta2)3 nAChR expressed in Xenopus laevis oocytes assessed as increase in channel currents at 30 uM at -60 mV holding potential by two electrode voltage clamp assay; assay type: cell-based
Summary of the method: as §1

Structure (SMILES) | Ka [1] | EC50 [2] | Ka [3] | also measured
c1ccc(CN(Cc2ccccn2)c2cc(-c3ccsc3)ncn2)nc1 | > 10 µM | 2100 nM | > 10 µM | –
CSc1nc(-c2ccsc2)cc(N(Cc2ccccn2)Cc2ccccn2)n1 | 3.4 µM | 1800 nM | 2.2 µM | –
COc1ccc(-c2cc(N(Cc3ccccn3)Cc3ccccn3)nc(N)n2)c(OC)c1 | 2.5 µM | – | > 10 µM | EC50 [4]: 70 nM
COc1ccc(-c2cc(N(Cc3ccccn3)Cc3ccccn3)ncn2)c(F)c1 | 3 µM | 69 nM | 5.4 µM | Activity [5]: inactive; Activity [6]: inactive; inhibition activity (active/inactive) [7]: Active; inhibition [8]: Active; Activity [9]: Active; EC50 [10]: 600 nM; Imax [10]: 0.53; inhibition [11]: inactive; IC50 [12]: 1300 nM; Activity [13]: Active; inhibition [14]: inactive; Activity [15]: inactive; Activity [16]: inactive; Activity [17]: inactive
COc1cc(F)ccc1-c1cc(N(Cc2ccccn2)Cc2ccccn2)nc(N)n1 | 4.8 µM | 120 nM | > 10 µM | –
Fc1ccccc1-c1cc(N(Cc2ccccn2)Cc2ccccn2)ncn1 | 5.6 µM | 360 nM | 8.4 µM | –
COc1ccccc1-c1cc(N(Cc2ccccc2)Cc2ccccn2)nc(N)n1 | 1.3 µM | > 13300 nM | 4.1 µM | –
COc1ccccc1-c1cc(N(Cc2ccccn2)Cc2ccccn2)nc(N)n1 | 6.3 µM | – | > 10 µM | Activity [5]: inactive; Activity [6]: inactive; inhibition activity (active/inactive) [7]: Active; inhibition [8]: Active; Activity [9]: Active; EC50 [10]: 350 nM; Imax [10]: 0.98; inhibition [11]: inactive; IC50 [12]: 370 nM; inhibition [14]: inactive; EC50 [4]: 70 nM; Activity [15]: inactive; Activity [16]: inactive; Activity [17]: inactive
COc1ccccc1-c1cc(N(Cc2ccccn2)Cc2ccccn2)ncn1 | 7.9 µM | 140 nM | > 10 µM | Activity [5]: inactive; Activity [6]: inactive; inhibition activity (active/inactive) [7]: Active; inhibition [8]: Active; Activity [9]: Active; EC50 [10]: 3350 nM; Imax [10]: 0.89; inhibition [11]: inactive; IC50 [12]: 3500 nM; Activity [13]: Active; inhibition [14]: inactive; Activity [15]: inactive; Activity [16]: inactive; Activity [17]: inactive
CC(C)COc1ccccc1-c1cc(N(Cc2ccccn2)Cc2ccccn2)nc(N)n1 | 1.3 µM | 1600 nM | 5.5 µM | –
Nc1nc(-c2ccccc2Cl)cc(N(Cc2ccccn2)Cc2ccccn2)n1 | 3.4 µM | 160 nM | > 10 µM | –
c1ccc(CN(Cc2ccccn2)c2cc(N3CCOCC3)ncn2)nc1 | > 10 µM | > 13300 nM | > 10 µM | –
Nc1nc(-c2ccsc2)cc(N(Cc2ccccn2)Cc2ccccn2)n1 | > 10 µM | – | > 10 µM | EC50 [4]: 500 nM
COc1ccccc1-c1cc(N(Cc2ccccn2)Cc2ccccn2)nc(C(F)(F)F)n1 | 1.7 µM | 530 nM | 3.7 µM | –
COc1ccccc1-c1cc(N(Cc2ccccn2)Cc2ccccn2)nc(S(C)(=O)=O)n1 | 7.2 µM | 690 nM | > 10 µM | –
CSc1ccccc1-c1cc(N(Cc2ccccn2)Cc2ccccn2)nc(N)n1 | 4.3 µM | 240 nM | > 10 µM | –
COc1ncccc1-c1cc(N(Cc2ccccn2)Cc2ccccn2)nc(N)n1 | > 10 µM | 230 nM | > 10 µM | –
COc1ccccc1-c1cc(N(Cc2ccccn2)Cc2ccccn2)nc(SC)n1 | 1.1 µM | 110 nM | 2.8 µM | –
COc1ccc(-c2cc(N(Cc3ccccn3)Cc3ccccn3)nc(N)n2)c(F)c1 | 3.2 µM | 30 nM | 5.3 µM | Activity [5]: inactive; Activity [6]: inactive; inhibition activity (active/inactive) [7]: Active; inhibition [8]: Active; Activity [9]: Active; EC50 [10]: 110 nM; Imax [10]: 0.84; inhibition [11]: inactive; IC50 [12]: 470 nM; Activity [13]: Active; inhibition [14]: inactive; Activity [15]: inactive; Activity [16]: inactive; Activity [17]: inactive
CC(C)Oc1ccccc1-c1cc(N(Cc2ccccn2)Cc2ccccn2)nc(N)n1 | 1.5 µM | 890 nM | > 10 µM | –
FC(F)(F)c1nc(-c2ccsc2)cc(N(Cc2ccccn2)Cc2ccccn2)n1 | 0.96 µM | 2500 nM | 3.6 µM | –
COc1cccc(OC)c1-c1cc(N(Cc2ccccn2)Cc2ccccn2)nc(N)n1 | 7.1 µM | 5400 nM | > 10 µM | –
COc1ccccc1-c1cc(N(Cc2ccccn2)Cc2ccccn2)nc([S+](C)[O-])n1 (centres undefined) | > 10 µM | 920 nM | > 10 µM | –
